According to PMC9660540 (Clinical Cancer Research, 2022):

Assay: Causally related adverse events, phase Ia/Ib study in patients with solid tumors
Type: in vivo, human
Method in brief: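 Expansion cohorts received nanosuspension at 100 mg once daily. The safety set was all patients given ≥1 dose, classified by the treatment actually received. Treatment was delayed or reduced for grade ≥3 or clinically significant nonhematologic toxicity.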

Cc1cc(-c2nnc(N)nc2-c2ccc(F)cc2)cc(Cl)n1 [AZD4635]
2 (10.5) n (%): Causally related AE grade ≥3: Fatigue (Other IO-naïve) | Causally related AE grade ≥3: Hypertension (Other IO-naïve)
1 (4.8) n (%): Causally related AE grade ≥3: Anemia (Other Post-IO)
5 (26.3) n (%): ≥Grade 3 causally related AE (Other IO-naïve)
0 n (%): Causally related AE grade ≥3: ALT increased (CRC IO-naïve) | Causally related AE grade ≥3: Abdominal pain (CRC IO-naïve) | Causally related AE grade ≥3: Anemia (CRC IO-naïve) | Causally related AE grade ≥3: Arthralgia (CRC IO-naïve) | Causally related AE grade ≥3: Blood creatinine increased (CRC IO-naïve) | Causally related AE grade ≥3: CRP increased (CRC IO-naïve) | Causally related AE grade ≥3: Dermatitis psoriasiform (CRC IO-naïve) | Causally related AE grade ≥3: Diarrhea (CRC IO-naïve) | Causally related AE grade ≥3: Dizziness (CRC IO-naïve) | Causally related AE grade ≥3: Dyspnea (CRC IO-naïve) | Causally related AE grade ≥3: Headache (CRC IO-naïve) | Causally related AE grade ≥3: Hyperglycemia (CRC IO-naïve) | Causally related AE grade ≥3: Hypertension (CRC IO-naïve) | Causally related AE grade ≥3: Hypophosphatemia (CRC IO-naïve) | Causally related AE grade ≥3: Insomnia (CRC IO-naïve) | Causally related AE grade ≥3: Lipase increased (CRC IO-naïve) | Causally related AE grade ≥3: Lymphocyte count decreased (CRC IO-naïve) | Causally related AE grade ≥3: Myositis (CRC IO-naïve) | Causally related AE grade ≥3: Nausea (CRC IO-naïve) | Causally related AE grade ≥3: Neutrophil count decreased (CRC IO-naïve) | Causally related AE grade ≥3: Obliterative bronchiolitis (CRC IO-naïve) | Causally related AE grade ≥3: Rash (CRC IO-naïve) | Causally related AE grade ≥3: Type I diabetes mellitus (CRC IO-naïve) | Causally related AE grade ≥3: ALT increased (NSCLC Post-IO) | Causally related AE grade ≥3: Abdominal pain (NSCLC Post-IO) | Causally related AE grade ≥3: Anemia (NSCLC Post-IO) | Causally related AE grade ≥3: Arthralgia (NSCLC Post-IO) | Causally related AE grade ≥3: Blood creatinine increased (NSCLC Post-IO) | Causally related AE grade ≥3: CRP increased (NSCLC Post-IO) | Causally related AE grade ≥3: Dermatitis psoriasiform (NSCLC Post-IO) | Causally related AE grade ≥3: Diarrhea (NSCLC Post-IO) | Causally related AE grade ≥3: Dizziness (NSCLC Post-IO) | Causally related AE grade ≥3: Dyspnea (NSCLC Post-IO) | Causally related AE grade ≥3: Headache (NSCLC Post-IO) | Causally related AE grade ≥3: Hyperglycemia (NSCLC Post-IO) | Causally related AE grade ≥3: Hypertension (NSCLC Post-IO) | Causally related AE grade ≥3: Hypophosphatemia (NSCLC Post-IO) | Causally related AE grade ≥3: Insomnia (NSCLC Post-IO) | Causally related AE grade ≥3: Lipase increased (NSCLC Post-IO) | Causally related AE grade ≥3: Lymphocyte count decreased (NSCLC Post-IO) | Causally related AE grade ≥3: Myositis (NSCLC Post-IO) | Causally related AE grade ≥3: Nausea (NSCLC Post-IO) | Causally related AE grade ≥3: Neutrophil count decreased (NSCLC Post-IO) | Causally related AE grade ≥3: Obliterative bronchiolitis (NSCLC Post-IO) | Causally related AE grade ≥3: Rash (NSCLC Post-IO) | Causally related AE grade ≥3: Sudden death (NSCLC Post-IO) | Causally related AE grade ≥3: Type I diabetes mellitus (NSCLC Post-IO) | Causally related AE grade ≥3: Vomiting (NSCLC Post-IO) | Causally related AE grade ≥3: ALT increased (Other IO-naïve) | Causally related AE grade ≥3: Anemia (Other IO-naïve) | Causally related AE grade ≥3: Arthralgia (Other IO-naïve) | Causally related AE grade ≥3: Blood creatinine increased (Other IO-naïve) | Causally related AE grade ≥3: CRP increased (Other IO-naïve) | Causally related AE grade ≥3: Dermatitis psoriasiform (Other IO-naïve) | Causally related AE grade ≥3: Dizziness (Other IO-naïve) | Causally related AE grade ≥3: Dyspnea (Other IO-naïve) | Causally related AE grade ≥3: Headache (Other IO-naïve) | Causally related AE grade ≥3: Hyperglycemia (Other IO-naïve) | Causally related AE grade ≥3: Hypophosphatemia (Other IO-naïve) | Causally related AE grade ≥3: Insomnia (Other IO-naïve) | Causally related AE grade ≥3: Lipase increased (Other IO-naïve) | Causally related AE grade ≥3: Lymphocyte count decreased (Other IO-naïve) | Causally related AE grade ≥3: Myositis (Other IO-naïve) | Causally related AE grade ≥3: Nausea (Other IO-naïve) | Causally related AE grade ≥3: Neutrophil count decreased (Other IO-naïve) | Causally related AE grade ≥3: Obliterative bronchiolitis (Other IO-naïve) | Causally related AE grade ≥3: Rash (Other IO-naïve) | Causally related AE grade ≥3: Sudden death (Other IO-naïve) | Causally related AE grade ≥3: Type I diabetes mellitus (Other IO-naïve) | Causally related AE grade ≥3: Vomiting (Other IO-naïve) | Causally related AE grade ≥3: ALT increased (Other Post-IO) | Causally related AE grade ≥3: Abdominal pain (Other Post-IO)
1 (5.9) n (%): Causally related AE grade ≥3: Fatigue (NSCLC Post-IO) | ≥Grade 3 causally related AE (NSCLC Post-IO)
1 (4.0) n (%): Causally related AE grade ≥3: Fatigue (CRC IO-naïve) | Causally related AE grade ≥3: Sudden death (CRC IO-naïve) | Causally related AE grade ≥3: Vomiting (CRC IO-naïve)
1 (5.3) n (%): Causally related AE grade ≥3: Abdominal pain (Other IO-naïve) | Causally related AE grade ≥3: Diarrhea (Other IO-naïve)
3 (12.0) n (%): ≥Grade 3 causally related AE (CRC IO-naïve)
